# Experimental data from ChEMBL document CHEMBL1128342, “Novel thiazole-based heterocycles as selective inhibitors of fibrinogen-mediated platelet aggregation” (J Med Chem, 1995).
# What was measured:
# [1] = In vitro inhibition of thrombin-induced platelet aggregation.; type: functional; conditions: Homo sapiens
# [2] = target: T1, Integrin alpha-IIb/beta-3 (Homo sapiens, UniProt P05106+P08514); assay: Inhibition of [125I]fibrinogen binding to human Fibrinogen Receptor at 50 uM; type: protein-complex assay
# Method in brief: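 Human PRP with aspirin (50 μM, 37 °C, 20 min), pH 6.5, PGE1 0.9 μM; platelets gel-filtered, 1×10^8 per tube, thrombin-activated 2 min at room temperature, then hirudin. Compound plus [125I]fibrinogen (0.1 μM final) 10 min room temperature; platelets spun through silicone oil and pellet counted. Nonspecific binding with 4 mg/mL unlabeled fibrinogen; triplicates; % inhibition of specific binding vs fibrinogen alone.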
# [3] = target: T1, Integrin alpha-IIb/beta-3; assay: Inhibition of [125I]fibrinogen binding to human Fibrinogen Receptor.; type: protein-complex assay
# Target sequence in this assay (P05106 27-788 limits assumed): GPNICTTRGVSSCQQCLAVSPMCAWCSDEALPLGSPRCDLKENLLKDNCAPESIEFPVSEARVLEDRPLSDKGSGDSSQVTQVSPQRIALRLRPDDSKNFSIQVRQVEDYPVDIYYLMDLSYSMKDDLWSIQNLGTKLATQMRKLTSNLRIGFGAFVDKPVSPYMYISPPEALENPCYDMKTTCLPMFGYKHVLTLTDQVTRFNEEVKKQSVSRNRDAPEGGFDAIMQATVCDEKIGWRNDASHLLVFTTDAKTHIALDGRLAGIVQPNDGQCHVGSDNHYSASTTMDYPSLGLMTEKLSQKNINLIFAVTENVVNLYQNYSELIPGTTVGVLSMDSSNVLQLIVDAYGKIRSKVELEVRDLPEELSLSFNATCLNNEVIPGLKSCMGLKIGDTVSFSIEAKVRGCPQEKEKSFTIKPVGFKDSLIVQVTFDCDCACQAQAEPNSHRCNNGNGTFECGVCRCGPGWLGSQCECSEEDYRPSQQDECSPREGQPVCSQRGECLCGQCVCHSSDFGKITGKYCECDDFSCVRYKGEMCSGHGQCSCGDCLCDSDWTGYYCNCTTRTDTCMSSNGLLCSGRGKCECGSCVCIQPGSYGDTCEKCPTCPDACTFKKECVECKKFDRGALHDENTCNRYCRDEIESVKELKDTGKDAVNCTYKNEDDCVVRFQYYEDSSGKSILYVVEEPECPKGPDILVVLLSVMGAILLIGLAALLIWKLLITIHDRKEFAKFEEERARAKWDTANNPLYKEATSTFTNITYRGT
# Target sequence in this assay (P08514 32-887 limits assumed): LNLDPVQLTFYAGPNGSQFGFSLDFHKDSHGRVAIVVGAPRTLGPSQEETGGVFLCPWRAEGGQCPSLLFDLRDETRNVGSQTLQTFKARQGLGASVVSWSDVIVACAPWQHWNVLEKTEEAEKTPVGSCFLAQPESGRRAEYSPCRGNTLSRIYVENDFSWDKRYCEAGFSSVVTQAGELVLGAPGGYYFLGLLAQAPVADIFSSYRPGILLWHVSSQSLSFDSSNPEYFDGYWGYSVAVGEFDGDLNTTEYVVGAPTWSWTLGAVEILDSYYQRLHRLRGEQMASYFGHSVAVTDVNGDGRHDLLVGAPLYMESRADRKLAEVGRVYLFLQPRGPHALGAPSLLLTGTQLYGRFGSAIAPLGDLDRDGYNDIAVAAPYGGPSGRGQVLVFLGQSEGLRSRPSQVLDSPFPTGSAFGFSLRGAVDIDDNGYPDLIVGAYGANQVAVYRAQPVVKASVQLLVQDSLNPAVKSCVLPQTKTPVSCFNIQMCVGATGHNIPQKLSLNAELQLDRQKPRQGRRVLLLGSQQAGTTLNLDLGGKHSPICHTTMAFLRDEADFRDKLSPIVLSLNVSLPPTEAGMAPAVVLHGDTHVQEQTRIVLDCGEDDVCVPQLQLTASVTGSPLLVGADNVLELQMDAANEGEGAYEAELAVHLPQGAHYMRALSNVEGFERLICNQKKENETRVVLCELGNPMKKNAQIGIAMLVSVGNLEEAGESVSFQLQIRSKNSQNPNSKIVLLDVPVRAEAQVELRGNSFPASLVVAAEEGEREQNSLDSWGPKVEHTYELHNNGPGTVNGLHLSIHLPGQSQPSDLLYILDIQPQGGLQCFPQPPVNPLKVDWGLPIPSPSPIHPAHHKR
# Target sequence in this assay (P08514 891-1039 limits assumed): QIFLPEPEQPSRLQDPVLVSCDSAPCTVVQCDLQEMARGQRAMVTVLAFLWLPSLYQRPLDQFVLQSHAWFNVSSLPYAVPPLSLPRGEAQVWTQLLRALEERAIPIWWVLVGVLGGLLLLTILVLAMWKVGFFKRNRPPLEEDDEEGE
# [4] = target: T1, Integrin alpha-IIb/beta-3; assay: Inhibition of thrombin-induced platelet aggregation at 50 uM; type: functional
IC50 [1],inhibition [2],IC50 [3],inhibition [4],Compound
30 µM,,,,N=C(N)NCCC[C@H](N)C(=O)NCC(=O)N[C@@H](CC(=O)O)C(=O)N[C@@H](CO)C(=O)O
11.5 µM,61%,,,NCCCCCNC(=O)c1cnn(-c2nc(-c3cccc(C(F)(F)F)c3)cs2)c1C(F)(F)F
13.7 µM,,15.6 µM,,CN(C)/C=N/CCCNC(=O)c1cnn(-c2nc(-c3cccc(C(F)(F)F)c3)cs2)c1C(F)(F)F
6.1 µM,,25 µM,,O=C(NCCCNC1CCCCC1)c1cnn(-c2nc(-c3cccc(C(F)(F)F)c3)cs2)c1C(F)(F)F
,0%,,33%,O=C(NCCCn1ccnc1)c1cnn(-c2nc(-c3cccc(C(F)(F)F)c3)cs2)c1C(F)(F)F
4.8 µM,,18.3 µM,,NCCCCNC(=O)c1cnn(-c2nc(-c3cccc(C(F)(F)F)c3)cs2)c1C(F)(F)F
2.7 µM,,1.3 µM,,CCN(CC)CCCNC(=O)c1cnn(-c2nc(-c3cccc(C(F)(F)F)c3)c(Br)s2)c1C(F)(F)F
6.8 µM,,45 µM,,CCN(CC)CCCNC(=O)c1cnn(-c2nc(-c3ccc(Cl)cc3)cs2)c1C(F)(F)F
14.3 µM,,10 µM,,CCCNCCCNC(=O)c1cnn(-c2nc(-c3cccc(C(F)(F)F)c3)cs2)c1C(F)(F)F
,0%,,0%,O=C(NCCCN1CCCC1=O)c1cnn(-c2nc(-c3cccc(C(F)(F)F)c3)cs2)c1C(F)(F)F
,0%,,35%,CCN(CC)CCCCCCCNC(=O)c1cnn(-c2nc(-c3cccc(C(F)(F)F)c3)cs2)c1C(F)(F)F
10.9 µM,,30 µM,,O=C(NCCCN1CCCCC1)c1cnn(-c2nc(-c3cccc(C(F)(F)F)c3)cs2)c1C(F)(F)F
13 µM,,23 µM,,N=C(N)CCCNC(=O)c1cnn(-c2nc(-c3cccc(C(F)(F)F)c3)cs2)c1C(F)(F)F
8.2 µM,,70 µM,,CCN(CC)CCCNC(=O)c1cnn(-c2nc(-c3ccc(C)cc3)cs2)c1C(F)(F)F
25 µM,,50 µM,,CCN(CC)CCCNC(=O)c1cnn(-c2nc(-c3cccc(C)c3)cs2)c1C(F)(F)F
,44%,,,NCCNC(=O)c1cnn(-c2nc(-c3cccc(C(F)(F)F)c3)cs2)c1C(F)(F)F
,0%,,18%,O=C(NCCCNc1ccccc1)c1cnn(-c2nc(-c3cccc(C(F)(F)F)c3)cs2)c1C(F)(F)F
12.5 µM,57%,,,CCN(CC)CCCNC(=O)c1cnn(-c2nc(-c3ccc(OC)cc3)cs2)c1C(F)(F)F
14 µM,,12.3 µM,,NCCCNC(=O)c1cnn(-c2nc(-c3cccc(C(F)(F)F)c3)cs2)c1C(F)(F)F
,,,30%,CCN(CC)CCCNC(=O)c1cnn(-c2nc(-c3cccc(C(F)(F)F)c3)c(C(=O)O)s2)c1C(F)(F)F
9.1 µM,,40 µM,,CCN(CC)CCCNC(=O)c1cnn(-c2nc(-c3ccc(C(F)(F)F)cc3)cs2)c1C(F)(F)F
6.7 µM,,11.2 µM,,CC(C)NCCCNC(=O)c1cnn(-c2nc(-c3cccc(C(F)(F)F)c3)cs2)c1C(F)(F)F
7.9 µM,,9 µM,,COc1ccc(CCNC(=O)C(CC(=O)O)NC(=O)CCCCCCCN=C(N)N)cc1 (centres undefined)
30 µM,,50 µM,,CCN(CC)CCCNC(=O)c1cnn(-c2nc(-c3ccccc3)cs2)c1C(F)(F)F
,,4.1 µM,,CCN(CC)CCCNC(=O)c1cnn(-c2nc(-c3cccc(C(F)(F)F)c3)cs2)c1C(F)(F)F
> 100 µM,,,,CC(=O)Oc1ccccc1C(=O)O [ASPIRIN]

Compound,IC50 [1],inhibition [2],IC50 [3],inhibition [4]
N=C(N)NCCCNC(=O)c1cnn(-c2nc(-c3cccc(C(F)(F)F)c3)cs2)c1C(F)(F)F,11.8 µM,,17.5 µM,
